Measurements of several laboratories.
Lines come from different studies, so protocols differ. ≈ marks a conversion by molar mass, not a printed value.

SMILES | target or system | test | system | setting | endpoint | result
CC(C)C[C@H](NC(=O)[C@H](Cc1ccccc1)NC(=O)c1cnccn1)B(O)O | NCI-H1048 | cell growth or viability, ATP luminescence |  |  | IC50 | 17 nM
Clc1ccccc1C(c1ccccc1)(c1ccccc1)n1ccnc1 | Mucor | microbial growth, disc diffusion |  | 20000 µg/mL | inhibition zone | 22 mm
O=C(CN1C(=O)/C(=C/c2cccs2)SC1=S)Nc1ccccc1 | A549 | cell growth or viability, MTT |  | 10 µM | inhibition | 23.5%
COc1cc(Nc2nccc(-c3cnn4nc(OC)ccc34)n2)cc(C(F)(F)F)c1 | NCI-H2286 | cell growth or viability, ATP luminescence |  |  | IC50 | 160 nM
O=C(CN1C(=O)/C(=C/c2cccc(O)c2)SC1=S)Nc1ccccc1 | PC-3 | cell growth or viability, MTT |  | 10 µM | inhibition | 12.6%
COc1ccc(-c2ccc(-c3ccc(C(=N)N)nc3)s2)cc1Cl | U-251 | cell growth or viability, SRB |  |  | GI50 | 1820 nM
O=C(Cc1c[nH]c2ccccc12)Nc1ccc(I)cc1 |  | ABTS scavenging |  |  | IC50 | 660 nM
CO/N=C1\CN(c2nc3c(cc2F)c(=O)c(C(=O)O)cn3C2CC2)CC1CN (stereo not drawn) | Moraxella catarrhalis | microbial growth |  |  | MIC | 2 µg/mL (≈ 5.14 µM)
COc1cc(NC(=O)Cc2c[nH]c3ccccc23)ccc1C |  | ABTS scavenging |  |  | IC50 | 1110 nM
CC1(C)S[C@@H]2[C@H](NC(=O)[C@H](N)c3ccccc3)C(=O)N2[C@H]1C(=O)O | Moraxella catarrhalis | microbial growth, broth dilution | ATCC25238 |  | MIC | < 0.25 µg/mL
O=C(CN1C(=O)/C(=C/c2ccc[nH]2)SC1=S)Nc1ccccc1 | A549 | cell growth or viability, MTT |  | 10 µM | inhibition | 21.4%
O=C(Cc1c[nH]c2ccccc12)Nc1cccc(F)c1 |  | ABTS scavenging |  |  | IC50 | 1120 nM
